Assay results reported in ChEMBL document CHEMBL4622869, “Discovery and structure-activity relationships study of positive allosteric modulators of the M3 muscarinic acetylcholine receptor” (Bioorg Med Chem, 2020).

Key:
[1] = molecular target: Muscarinic acetylcholine receptor M3 (Rattus norvegicus) (UniProt P08483); assay: Positive allosteric modulation of muscarinic acetylcholine receptor M3 in Sprague-Dawley rat urinary bladder assessed as increase in 8 Hz electrical field stimulation-induced bladder contraction by measuring tension of isolated bladder contraction at 3 uM (reference value: 2.21 +/- 0.26 g)
Chain of Muscarinic acetylcholine receptor M3 (Rattus norvegicus) (P08483 whole entry, looked up): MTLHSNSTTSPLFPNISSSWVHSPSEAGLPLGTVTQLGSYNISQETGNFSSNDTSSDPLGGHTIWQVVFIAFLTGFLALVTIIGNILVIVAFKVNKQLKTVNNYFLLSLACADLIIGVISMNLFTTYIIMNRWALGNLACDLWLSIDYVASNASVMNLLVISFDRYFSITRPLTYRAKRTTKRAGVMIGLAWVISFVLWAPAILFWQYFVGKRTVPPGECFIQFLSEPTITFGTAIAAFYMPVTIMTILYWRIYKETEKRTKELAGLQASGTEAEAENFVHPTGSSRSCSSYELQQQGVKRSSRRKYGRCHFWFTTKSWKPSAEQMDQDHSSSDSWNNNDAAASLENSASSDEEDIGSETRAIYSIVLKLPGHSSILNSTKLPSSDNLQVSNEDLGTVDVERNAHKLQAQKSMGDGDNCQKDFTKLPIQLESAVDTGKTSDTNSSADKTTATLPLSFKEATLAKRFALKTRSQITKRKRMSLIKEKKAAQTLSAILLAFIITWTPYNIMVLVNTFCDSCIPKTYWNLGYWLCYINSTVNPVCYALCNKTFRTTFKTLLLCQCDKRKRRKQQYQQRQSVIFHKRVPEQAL
How it was run: (§1)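 Female Sprague-Dawley rats, 9–10 weeks old. Longitudinal bladder strips (~10×2 mm) in Krebs at 37°C, gassed with 95% O2/5% CO2. EFS at 8 Hz, 10 s trains, 0.3 ms pulses, voltage set to give about half-maximal response. Drug added cumulatively at 1, 3 and 10 μM, 10 stimulations per concentration. Contraction = peak minus basal tone, averaged over the last 3 contractions and compared with pre-drug value (n=7).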

[2] = molecular target: T1, Muscarinic acetylcholine receptor M4 (Rattus norvegicus) (UniProt P08485); assay: (§2) Positive allosteric modulation of recombinant rat muscarinic acetylcholine receptor M4 expressed in CHOK1 cells coexpressing G-alpha16 assessed as increase in carbachol-induced intracellular calcium flux at 10 uM preincubated for 5 mins followed by carbachol addition by Fluo4-AM dye based FLIPR assay relative to carbachol; type: functional, cell-based; conditions: CHO-K1
T1 sequence (whole entry): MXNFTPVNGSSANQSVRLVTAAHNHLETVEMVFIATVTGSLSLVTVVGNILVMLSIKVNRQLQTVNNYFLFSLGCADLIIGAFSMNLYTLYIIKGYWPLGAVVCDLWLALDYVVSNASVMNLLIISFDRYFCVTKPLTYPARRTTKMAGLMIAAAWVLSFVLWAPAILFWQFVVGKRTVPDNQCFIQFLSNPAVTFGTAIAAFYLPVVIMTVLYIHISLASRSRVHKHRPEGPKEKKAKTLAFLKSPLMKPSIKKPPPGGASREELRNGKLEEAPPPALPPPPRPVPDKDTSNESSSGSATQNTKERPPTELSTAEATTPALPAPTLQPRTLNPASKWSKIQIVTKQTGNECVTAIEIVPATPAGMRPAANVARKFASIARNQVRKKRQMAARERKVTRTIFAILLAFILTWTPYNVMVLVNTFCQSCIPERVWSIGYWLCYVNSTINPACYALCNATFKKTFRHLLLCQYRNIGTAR
How it was run: (§3)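 CHO-K1 cells stably expressing human or rat M1–M5; M2 and M4 lines also co-express human Gα16. Cells loaded with 3.1 μM Fluo-4 AM in HBSS/20 mM HEPES pH 7.5/BSA/2.5 mM probenecid for ~2 h at room temperature. Test substance at 10 μM final, then carbachol (0.0024 nM–100 μM) ~5 min later; Ca2+ read by FLIPR Tetra. Fold shift = carbachol EC50 without / with test substance, from logistic fits.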

[3] = molecular target: Muscarinic acetylcholine receptor M3 (Rattus norvegicus) (UniProt P08483); assay: Positive allosteric modulation of muscarinic acetylcholine receptor M3 in Sprague-Dawley rat urinary bladder assessed as increase in 8 Hz electrical field stimulation-induced bladder contraction; how it was run: as §1
[4] = molecular target: T2, Muscarinic acetylcholine receptor M2 (Homo sapiens) (UniProt P08172); assay: as §2, with “human” for “rat”, “M2” for “M4”, “Fluo4-AM” for “Fluo4-AM dye”; type: functional, cell-based; conditions: CHO-K1; how it was run: as §3
T2 sequence (whole entry): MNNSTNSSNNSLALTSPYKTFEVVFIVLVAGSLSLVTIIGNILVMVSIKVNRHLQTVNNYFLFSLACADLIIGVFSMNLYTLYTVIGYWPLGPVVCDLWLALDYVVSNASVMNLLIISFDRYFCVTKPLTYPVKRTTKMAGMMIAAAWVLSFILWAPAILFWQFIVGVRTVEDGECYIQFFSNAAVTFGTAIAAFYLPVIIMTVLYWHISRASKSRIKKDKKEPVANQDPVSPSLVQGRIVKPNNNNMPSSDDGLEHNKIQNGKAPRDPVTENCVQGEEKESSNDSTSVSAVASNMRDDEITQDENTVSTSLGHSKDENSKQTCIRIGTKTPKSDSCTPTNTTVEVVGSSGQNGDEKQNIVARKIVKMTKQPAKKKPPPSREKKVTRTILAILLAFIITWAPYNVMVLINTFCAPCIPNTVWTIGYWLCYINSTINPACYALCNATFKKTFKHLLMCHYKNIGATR

[5] = molecular target: Muscarinic acetylcholine receptor M3 (Homo sapiens) (UniProt P20309); assay: Positive allosteric modulation of recombinant human muscarinic acetylcholine receptor M3 expressed in CHOK1 cells assessed as increase in carbachol-induced intracellular calcium flux preincubated for 5 mins followed by carbachol addition by Fluo4-AM dye based FLIPR assay; type: functional, cell-based; conditions: CHO-K1
Chain of Muscarinic acetylcholine receptor M3 (Homo sapiens) (P20309 whole entry, looked up): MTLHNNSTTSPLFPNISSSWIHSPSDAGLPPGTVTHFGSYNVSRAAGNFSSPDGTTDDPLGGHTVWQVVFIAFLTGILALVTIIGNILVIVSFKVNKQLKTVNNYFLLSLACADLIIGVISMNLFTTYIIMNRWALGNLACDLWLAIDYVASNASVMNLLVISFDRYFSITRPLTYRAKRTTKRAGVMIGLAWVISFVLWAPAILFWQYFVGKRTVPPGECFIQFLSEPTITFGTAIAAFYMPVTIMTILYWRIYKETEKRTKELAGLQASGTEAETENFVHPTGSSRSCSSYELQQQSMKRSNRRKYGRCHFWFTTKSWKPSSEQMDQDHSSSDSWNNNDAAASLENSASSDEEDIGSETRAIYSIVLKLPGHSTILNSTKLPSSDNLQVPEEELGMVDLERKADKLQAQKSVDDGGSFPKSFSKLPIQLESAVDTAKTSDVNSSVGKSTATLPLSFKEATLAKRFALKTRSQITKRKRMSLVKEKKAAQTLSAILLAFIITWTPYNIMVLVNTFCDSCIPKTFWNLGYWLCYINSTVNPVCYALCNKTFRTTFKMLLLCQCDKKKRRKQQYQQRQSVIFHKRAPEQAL
How it was run: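 Human M3 in CHO-K1 cells, Fluo-4 AM loaded (3.1 μM, ~2 h, room temperature). Test substance at 0.01–30 μM added ~5 min before a carbachol concentration series (0.0024 nM–100 μM); Ca2+ flux read on FLIPR Tetra to give carbachol concentration-response curves, with DMSO as vehicle.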

[6] = Tmax in Crl:CD(SD) rat at 1 mg/kg, po measured up to 24 hrs by LC-MS/MS analysis; type: ADME, organism-based; conditions: in vivo
How it was run: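 Male Crl:CD(SD) rats, 8 weeks old, food deprived (n=4); iv 0.3 mg/kg or po 1 mg/kg in DMF/propylene glycol/water for injection (1/1/8) containing 1 M NaOH (2 equivalents). Plasma sampled to 24 h, assayed by validated LC-MS/MS. Parameters from each animal by noncompartmental analysis, reported as means.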

[7] = molecular target: T3, Muscarinic acetylcholine receptor M1 (Homo sapiens) (UniProt P11229); assay: as §2, with “human” for “rat”, “M1” for “M4”, “cells” for “cells coexpressing G-alpha16”; type: functional, cell-based; conditions: CHO-K1; how it was run: as §3
T3 sequence (whole entry): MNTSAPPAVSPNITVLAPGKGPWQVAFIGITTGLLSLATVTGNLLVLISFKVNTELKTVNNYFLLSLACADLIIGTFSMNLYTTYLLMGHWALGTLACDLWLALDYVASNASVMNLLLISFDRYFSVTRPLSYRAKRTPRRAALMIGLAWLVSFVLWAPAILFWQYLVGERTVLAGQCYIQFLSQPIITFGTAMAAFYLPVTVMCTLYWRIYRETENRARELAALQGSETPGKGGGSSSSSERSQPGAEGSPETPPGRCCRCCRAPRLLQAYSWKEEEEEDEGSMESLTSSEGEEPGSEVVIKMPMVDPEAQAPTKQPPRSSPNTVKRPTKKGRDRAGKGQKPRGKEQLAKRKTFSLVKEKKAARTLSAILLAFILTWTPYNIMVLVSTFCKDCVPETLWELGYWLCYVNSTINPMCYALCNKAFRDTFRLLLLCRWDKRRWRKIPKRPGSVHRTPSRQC

## CC[C@@H]1CCCN1Cc1sc(NC(=O)c2cnc(N3CCC(C(=O)O)CC3)cn2)nc1-c1ccc(OC)c(C(F)(F)F)c1.Cl.Cl
[1]
  Activity: 2.79 g
[2]
  fold change (FC): 0.7
[3]
  Activity: Dose-dependent effect
[4]
  fold change (FC): 1.3
[5]
  Activity: Dose-dependent effect
[6]
  Tmax: 18.6 min
[7]
  fold change (FC): 2.3
